The source made the active and inactive calls. The calls are words filed in the database; no cut-off is given here.
Legend:
Format in all cases: functional
RAW264.7 [1] = assay: Anti-inflammatory activity in mouse RAW264.7 cells assessed as inhibition of LPS-induced TNFalpha secretion at 50 ug/ml preincubated for 1 hr followed by LPS stimulation for 23 hrs by ELISA relative to control
How it was run: (§1)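 RAW264.7 murine macrophages were grown in DMEM with 10% FBS at 37 °C in 5% CO2 and seeded at 5 × 10^5 to 80−90% confluence. Procyanidins in sterile water were added at 10, 50 or 100 μg/mL for 1 h. LPS (E. coli 0111:B4, 1 μg/mL) followed for 23 h. TNF-α in the collected medium was measured by ELISA and reported as % inhibition of LPS-dependent secretion.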

RAW264.7 [2] = assay: Anti-inflammatory activity in mouse RAW264.7 cells assessed as inhibition of LPS-induced TNFalpha secretion at 100 ug/ml preincubated for 1 hr followed by LPS stimulation for 23 hrs by ELISA relative to control; how it was run: as §1
RAW264.7 [3] = assay: Anti-inflammatory activity in mouse RAW264.7 cells assessed as inhibition of LPS-induced TNFalpha secretion at 10 ug/ml preincubated for 1 hr followed by LPS stimulation for 23 hrs by ELISA relative to control; how it was run: as §1

Row | Compound | inhibition at 50 µg/mL (RAW264.7 [1]) | inhibition at 100 µg/mL (RAW264.7 [2]) | inhibition at 10 µg/mL (RAW264.7 [3]) | inhibition (RAW264.7 [2])
1 | Oc1cc(O)c2c(c1)O[C@@]1(c3ccc(O)c(O)c3)Oc3cc(O)c4c(c3[C@@H]2[C@H]1O)O[C@H](c1ccc(O)c(O)c1)[C@H](O)[C@H]4c1c(O)cc2c(c1O)[C@@H]1c3c(cc(O)c4c3O[C@H](c3ccc(O)c(O)c3)[C@H](O)C4)O[C@](c3ccc(O)c(O)c3)(O2)[C@@H]1O | 100% | 100% | 82.2% | 
2 | Oc1cc(O)c2c(c1)O[C@@]1(c3ccc(O)c(O)c3)Oc3cc(O)c4c(c3[C@@H]2[C@H]1O)O[C@@]1(c2ccc(O)c(O)c2)Oc2cc(O)c3c(c2[C@@H]4[C@H]1O)O[C@H](c1ccc(O)c(O)c1)[C@@H](O)C3 | 78.8% | 100% | 6.28% | 
3 | Oc1cc(O)c2c(c1)O[C@@H](c1ccc(O)c(O)c1)[C@@H](O)[C@H]2c1c(O)cc(O)c2c1O[C@@]1(c3ccc(O)c(O)c3)Oc3cc(O)c4c(c3[C@@H]2[C@H]1O)O[C@H](c1ccc(O)c(O)c1)[C@@H](O)C4 |  |  |  | inactive
4 | Oc1cc(O)c2c(c1)O[C@@]1(c3ccc(O)c(O)c3)Oc3cc(O)c4c(c3[C@@H]2[C@H]1O)O[C@H](c1ccc(O)c(O)c1)[C@@H](O)C4 |  |  |  | inactive
5 | Oc1cc(O)c2c(c1)O[C@H](c1ccc(O)c(O)c1)[C@H](O)[C@H]2c1c(O)cc2c(c1O)[C@@H]1c3c(cc(O)c4c3O[C@H](c3ccc(O)c(O)c3)[C@@H](O)C4)O[C@](c3ccc(O)c(O)c3)(O2)[C@@H]1O | 89.7% | 100% | 0% | 
6 | Oc1cc(O)c2c(c1)O[C@@]1(c3ccc(O)c(O)c3)Oc3cc(O)c4c(c3[C@@H]2[C@H]1O)O[C@H](c1ccc(O)c(O)c1)[C@H](O)[C@H]4c1c(O)cc2c(c1O)C[C@H](O)[C@@H](c1ccc(O)c(O)c1)O2 | 99.4% | 100% | 28.6% | 
7 | Oc1cc(O)c2c(c1)O[C@@]1(c3ccc(O)c(O)c3)Oc3cc(O)c4c(c3[C@@H]2[C@H]1O)O[C@H](c1ccc(O)c(O)c1)[C@H](O)[C@H]4c1c(O)cc2c(c1O)[C@@H]1c3c(cc(O)c4c3O[C@H](c3ccc(O)c(O)c3)[C@@H](O)C4)O[C@](c3ccc(O)c(O)c3)(O2)[C@@H]1O | 71.2% | 98.6% | 4.26% | 

From ChEMBL document CHEMBL4014271, “Trimeric and Tetrameric A-Type Procyanidins from Peanut Skins” (2017)
